This is an account of results in ChEMBL document CHEMBL1137426, “Bivalent inhibitors of glutathione S-transferase: the effect of spacer length on isozyme selectivity” (Bioorg Med Chem Lett, 2006).

The structures appear in SMILES notation.

The term IC50 denotes the concentration needed to halve the response being measured. The low end stands for higher potency, the high end for lower potency.

The target in test [1] is T1, Glutathione S-transferase A1 (Homo sapiens, UniProt P08263).
T1 sequence (P08263 whole entry): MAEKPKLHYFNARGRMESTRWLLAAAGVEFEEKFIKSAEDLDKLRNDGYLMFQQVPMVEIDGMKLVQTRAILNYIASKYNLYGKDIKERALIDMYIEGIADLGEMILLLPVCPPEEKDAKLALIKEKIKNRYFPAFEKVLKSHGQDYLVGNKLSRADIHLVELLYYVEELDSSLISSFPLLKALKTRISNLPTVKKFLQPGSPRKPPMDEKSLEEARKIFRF
Kind of test: Inhibition of GST A1-1.

The target of test [2] is Glutathione S-transferase P (Homo sapiens, UniProt P09211). Kind of test: Inhibition of GST P1-1.
Another test is filed under the species Homo sapiens. Kind of test: Selectivity for GST A1-1 over GST P1-1. The essentials:
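Ratio of IC50s from CDNB–GSH conjugation assays. Each E. coli-expressed, purified enzyme at 20 nM, GSH and CDNB at the respective K_M. Inhibitor diluted from DMSO stock into water, final DMSO <1%. Absorbance at 340 nm for 1 min, four-log concentration span, triplicate.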

Sequence of Glutathione S-transferase P (P09211 whole entry): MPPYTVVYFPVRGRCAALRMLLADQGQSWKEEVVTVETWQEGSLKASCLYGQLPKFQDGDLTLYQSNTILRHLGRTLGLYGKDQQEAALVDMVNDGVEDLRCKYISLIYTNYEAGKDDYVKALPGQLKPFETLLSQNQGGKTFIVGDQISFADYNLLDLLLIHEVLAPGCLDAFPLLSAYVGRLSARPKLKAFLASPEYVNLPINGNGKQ

As for `C=C(CC)C(=O)c1ccc(OCC(=O)NCC(=O)NCc2cc(CNC(=O)CNC(=O)COc3ccc(C(=O)C(=C)CC)c(Cl)c3Cl)cc(C(N)=O)c2)c(Cl)c1Cl`, the 50% inhibitory concentration (IC50) in test [1] came to 0.024 µM; in test [2] it was 0.704 µM. Besides, in the test filed under Homo sapiens, the Selectivity ratio was 29.

`C=C(CC)C(=O)c1ccc(OCC(=O)O)c(Cl)c1Cl` [ETHACRYNIC ACID] showed an IC50 in test [1] of 5 µM.

For `C=C(CC)C(=O)c1ccc(OCC(=O)NCc2cc(CNC(=O)COc3ccc(C(=O)C(=C)CC)c(Cl)c3Cl)cc(C(N)=O)c2)c(Cl)c1Cl`, in test [1], half-maximal inhibition (IC50) was put at 0.0327 µM. Further, in the test listed under Homo sapiens, the Selectivity ratio is 30.

As for `C=C(CC)C(=O)c1ccc(OCC(=O)NCCCC(=O)NCc2cccc(C(N)=O)c2)c(Cl)c1Cl`, the values for the concentration for half-maximal inhibition (IC50) in test [1] and in test [2] were 13.8 µM and 15 µM, respectively. Also, the Selectivity ratio in the test listed under Homo sapiens came out at 1.1.
